Data taken from ChEMBL document CHEMBL2146403, “Synthesis and Antitumor Activity of Ellagic Acid Peracetate” (ACS Med Chem Lett, 2012).
Calls of active or inactive are those of the source. The calls are words filed in the database; no cut-off is given here.

Experiments:
B16 [1] = assay: Antitumor activity against mouse B16 cells xenografted in C57BL/6 mouse assessed as tumor growth inhibition at 0.5 mg/kg, po administered for 1 week prior to tumor injection followed by treatment for additional 2 weeks relative to vehicle-treated control; type: functional
Outline: (§1)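 Subcutaneous B16 melanoma in C57BL/6 immunocompetent mice aged 8–12 weeks. Test agent or vehicle was given daily in drinking water at 0.5 mg/kg for one week. B16 cells were then inoculated and dosing continued for 2 more weeks. At sacrifice, tumors were excised and weighed against the vehicle group, and kidneys, livers and spleens were inspected.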

Mus musculus [2] = assay: Toxicity in C57BL/6 mouse xenografted with B16 cells assessed as adverse effects at 0.5 mg/kg, po administered for 1 week prior to tumor injection followed by treatment for additional 2 weeks relative to vehicle-treated control; type: organism-based; design: dose 0.5 mg/kg, route oral; details: in vivo; outline: as §1
Mus musculus [3] = assay: Immunoenhancing activity in C57BL/6 mouse assessed as increase in peripheral blood WBC level at 0.5 mg/kg, po administered for 1 week by trypan blue exclusion method relative to vehicle-treated control; type: functional
Outline: (§2)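 Tumor-free normal mice were dosed for 1 week with test agent or vehicle. WBCs in peripheral blood and immune cells enriched from bone marrow and liver were counted by Trypan Blue exclusion and compared with the vehicle group. Columns are group means, bars SE, significance p ≤ 0.05.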

Mus musculus [4] = assay: Immunoenhancing activity in C57BL/6 mouse assessed as increase in total immune cells in bone marrow at 0.5 mg/kg, po administered for 1 week by trypan blue exclusion method relative to vehicle-treated control; type: functional; outline: as §2
Mus musculus [5] = assay: Immunoenhancing activity in C57BL/6 mouse assessed as increase in total immune cells in liver at 0.5 mg/kg, po administered for 1 week by trypan blue exclusion method relative to vehicle-treated control; type: functional; outline: as §2
Mus musculus [6] = assay: Immunoenhancing activity in C57BL/6 mouse assessed as increase in immune subset cells in bone marrow at 0.5 mg/kg, po administered for 1 week by flow cytometric analysis relative to vehicle-treated control; type: functional, organism-based; design: dose 0.5 mg/kg
Mus musculus [7] = assay: Immunoenhancing activity in C57BL/6 mouse assessed as increase in immune subset cells in liver at 0.5 mg/kg, po administered for 1 week by flow cytometric analysis relative to vehicle-treated control; type: functional, organism-based; design: dose 0.5 mg/kg
Mus musculus [8] = assay: Immunomodulatory activity in C57BL/6 mouse NK cells expressing NK1.1 and CD3 assessed as cell surface CD107a expression level at 0.5 mg/kg, po administered for 1 week by YAC1 co culture-based immunostaining analysis (reference value: 41.5%); type: functional
Mus musculus [9] = assay: Immunomodulatory activity in C57BL/6 mouse CD3-deficient NK cells expressing NK1.1 assessed as […]- and IL-18 induced IFNgamma level at 0.5 mg/kg, po administered for 1 week by flow cytometric analysis (reference value: 76.7%); type: functional
Mus musculus [10] = assay: Toxicity in C57BL/6 mouse assessed as change in body weight at 0.5 mg/kg, po administered for 3 weeks relative to vehicle-treated control; type: organism-based; design: dose 0.5 mg/kg, route oral; details: in vivo, 504 h
Outline: (§3)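 Oral acute toxicity in normal mice dosed daily with test agent or vehicle for 3 weeks. Body, spleen and liver were inspected and weighed. Values are group means with n ≥ 4 and SE bars.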

Mus musculus [11] = assay: Toxicity in C57BL/6 mouse assessed as change in liver weight at 0.5 mg/kg, po administered for 3 weeks relative to vehicle-treated control; type: organism-based; design: dose 0.5 mg/kg, route oral; details: in vivo, 504 h; outline: as §3
Mus musculus [12] = assay: Toxicity in C57BL/6 mouse assessed as change in spleen weight at 0.5 mg/kg, po administered for 3 weeks relative to vehicle-treated control; type: organism-based; design: dose 0.5 mg/kg, route oral; details: in vivo, 504 h; outline: as §3
B16 [13] = assay: Growth inhibition of mouse B16 cells at 10 uM after 24 to 96 hrs by trypan blue exclusion assay; type: functional, cell-based
B16 [14] = assay: Induction of apoptosis in mouse B16 cells assessed as early apoptotic cells at 10 uM after 72 hrs by AnnexinV/PI staining-based flow cytometric analysis (reference value: 2.28%); type: functional
B16 [15] = assay: Induction of apoptosis in mouse B16 cells assessed as late apoptotic cells at 10 uM after 72 hrs by AnnexinV/PI staining-based flow cytometric analysis (reference value: 2.48%); type: functional
B16 [16] = assay: Induction of apoptosis in mouse B16 cells assessed as necrotic cells at 10 uM after 72 hrs by AnnexinV/PI staining-based flow cytometric analysis (reference value: 5.26%); type: functional
B16 [17] = assay: Induction of apoptosis in mouse B16 cells assessed as viable cells at 10 uM after 72 hrs by AnnexinV/PI staining-based flow cytometric analysis (reference value: 90%); type: functional; details: B16, 72 h, read-out: Activity
B16 [18] = assay: Induction of apoptosis in mouse B16 cells assessed as decrease in Bcl2 expression at 10 uM after 72 hrs by Western blot analysis; type: functional, cell-based

| Structure (SMILES) | inhibition in vivo at 0.5 mg/kg (B16 [1]; read-out: GI) | Activity (Mus musculus [2]) | Activity (Mus musculus [3]) | Activity (Mus musculus [4]) | Activity (Mus musculus [5]) | Activity (Mus musculus [6]) | Activity (Mus musculus [7]) | Activity (Mus musculus [8]) | Activity (Mus musculus [9]) | Activity (Mus musculus [10]) | Activity (Mus musculus [11]) | Activity (Mus musculus [12]) | growth inhibition (GI) (B16 [13]) | Activity (B16 [14]) | Activity (B16 [15]) | Activity (B16 [16]) | viability at 10 µM (B16 [17]) | Activity (B16 [18]) | growth inhibition (GI) (B16 [1]) |
| --- | --- | --- | --- | --- | --- | --- | --- | --- | --- | --- | --- | --- | --- | --- | --- | --- | --- | --- | --- |
| CC(=O)Oc1cc2c(=O)oc3c(OC(C)=O)c(OC(C)=O)cc4c(=O)oc(c1OC(C)=O)c2c34 [ELLAGIC ACID TETRAACETATE] | 70% | Non-toxic | 70% | 50% | 200% | inactive | inactive | 40.4% | 78.2% | Non-toxic | Non-toxic | Non-toxic | Active | 6.99% | 9.78% | 11.8% | 71.4% | Active |  |
| O=c1oc2c(O)c(O)cc3c(=O)oc4c(O)c(O)cc1c4c23 [ELLAGIC ACID] |  | Non-toxic |  | inactive | inactive | inactive | inactive | 37.2% | 74.9% | Non-toxic | Non-toxic | Non-toxic | Active | 4.33% | 6.84% | 4.95% | 83.9% | Active | inactive |
